From ChEMBL document CHEMBL4602700, “Discovery of WD Repeat-Containing Protein 5 (WDR5)-MYC Inhibitors Using Fragment-Based Methods and Structure-Based Design” (J Med Chem, 2020)
pKd: −log10 of the molar value. Activity calls are given as the source filed them. The rule behind the calls is not given here.

Assays:
[1] = molecular target: T1, WD repeat-containing protein 5 (Homo sapiens, UniProt P61964); assay: Binding affinity to recombinant human His/FLAG-tagged WDR5 (22 to 334 residues) expressed in Escherichia coli expression system using FITC-AHx-SEEEIDVVSV as substrate by fluorescence polarization assay
[2] = molecular target: T1, WD repeat-containing protein 5; assay: Inhibition of N-terminal FLAG-tagged human full-length WDR5 expressed in HEK293T cells harboring human C-terminal HA-tagged c-MYC assessed as reduction in MYC recruitment RPL5 binding site at 20 uM incubated for 10 hrs by chromatin immunoprecipitation analysis; assay type: cell-based; conditions: HEK-293T
Outline: (§1)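 HEK293 cells expressing HA-MYC and GFP grown to ~70% confluence, PBS-washed, treated 10 h in OptiMEM. Crosslinked 1% formaldehyde 10 min at room temperature, quenched with 125 mM glycine. Sonicated chromatin, α-HA ChIP; qPCR percent input against a 30-fold dilution of decrosslinked chromatin. One-tailed t-test; minimum three independent biological repeats.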

[3] = molecular target: T1, WD repeat-containing protein 5; assay: Inhibition of N-terminal FLAG-tagged human full-length WDR5 expressed in HEK293T cells harboring human C-terminal HA-tagged c-MYC assessed as reduction in MYC recruitment RPS14 binding site at 20 uM incubated for 10 hrs by chromatin immunoprecipitation analysis; assay type: cell-based; conditions: HEK-293T; outline: as §1
[4] = molecular target: T1, WD repeat-containing protein 5; assay: Inhibition of N-terminal FLAG-tagged human full-length WDR5 expressed in HEK293T cells harboring human C-terminal HA-tagged c-MYC assessed as reduction in MYC recruitment RNPS1 binding site at 20 uM incubated for 10 hrs by chromatin immunoprecipitation analysis; assay type: cell-based; conditions: HEK-293T; outline: as §1
[5] = molecular target: T1, WD repeat-containing protein 5; assay: Inhibition of N-terminal FLAG-tagged human full-length WDR5 expressed in HEK293T cells harboring human C-terminal HA-tagged c-MYC assessed as reduction in MYC recruitment C7orf40 binding site at 20 uM incubated for 10 hrs by chromatin immunoprecipitation analysis; assay type: cell-based; conditions: HEK-293T; outline: as §1
[6] = molecular target: T1, WD repeat-containing protein 5; assay: Inhibition of N-terminal FLAG-tagged human full-length WDR5 expressed in HEK293T cells harboring human C-terminal HA-tagged c-MYC assessed as reduction in WDR5-MYC interaction at 50 uM by immunoprecipitation analysis; conditions: HEK-293T
[7] = molecular target: MLL1-ASH2L/RbBP5/WDR5/DPY30 (Homo sapiens) (UniProt P61964+Q03164+Q9UBL3+Q15291+Q9C005); assay: Inhibition of MLL1/WDR5/RBBP5/ASH2L/DPY30 complex (unknown origin) assessed as reduction in histone methyltransferase activity; assay type: protein assay
[8] = molecular target: T1, WD repeat-containing protein 5; assay: Inhibition of WDR5 in human HEK293T cells assessed as reduction in WDR5-MYC interaction at 5 uM incubated for 24 hrs by immunoprecipitation analysis; assay type: cell-based; conditions: HEK-293T
Outline: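 Intact HEK293 cells (WDR5-FLAG/c-MYC-HA) at ~70% confluence, PBS-washed, treated 24 h with 5 μM compound in OptiMEM; lysates α-FLAG immunoprecipitated overnight at 4 °C, MYC co-precipitation immunoblotted, input blotted for MYC levels; normalized to vehicle; minimum two biological repeats.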

[9] = molecular target: T1, WD repeat-containing protein 5; assay: Inhibition of N-terminal FLAG-tagged human full-length WDR5 expressed in HEK293T cells harboring human C-terminal HA-tagged c-MYC assessed as reduction in MYC recruitment […] binding site at 20 uM incubated for 10 hrs by chromatin immunoprecipitation analysis; assay type: cell-based; conditions: HEK-293T; outline: as §1
[10] = molecular target: T1, WD repeat-containing protein 5; assay: Inhibition of N-terminal FLAG-tagged human full-length WDR5 expressed in HEK293T cells harboring human C-terminal HA-tagged c-MYC assessed as reduction in MYC recruitment ZFPM1 binding site at 20 uM incubated for 10 hrs by chromatin immunoprecipitation analysis; assay type: cell-based; conditions: HEK-293T; outline: as §1

pKd [1] | inhibition [6] | inhibition [7] | inhibition [8] | further results | SMILES
4.49 |  |  |  |  | O=S(=O)(Nc1nc2ccccc2s1)c1cc(Br)cc(Cl)c1O
4.96 |  |  |  |  | O=S(=O)(Nc1cn(C2CCNC2)cn1)c1cc(Br)cc(Cl)c1O (configuration not stated)
 | Active | Active | Active | inhibition [2]: Active; inhibition [3]: Active; inhibition [4]: Active; inhibition [5]: Active; inhibition [9]: inactive; inhibition [10]: inactive | CS(=O)(=O)c1nc(NS(=O)(=O)c2cc(Br)cc(Cl)c2O)cn1C1CCCC1
6.40 | Active |  | Active |  | O=S(=O)(Nc1cn(C2CCCC2)cn1)c1cc(Br)cc(Cl)c1O
 | Active | Active | Active |  | CCOC(=O)c1nc(NS(=O)(=O)c2cc(Br)cc(Cl)c2O)cn1C1CCCC1
5.10 |  |  |  |  | O=S(=O)(Nc1cn(CC2CCCO2)cn1)c1cc(Br)cc(Cl)c1O (configuration not stated)
5.92 |  |  |  |  | O=S(=O)(Nc1cn(C(C2CC2)C2CC2)cn1)c1cc(Br)cc(Cl)c1O
5.68 |  |  |  |  | O=S(=O)(Nc1cn(CC2CC2)cn1)c1cc(Br)cc(Cl)c1O
5.30 |  |  |  |  | O=C(c1nc(NS(=O)(=O)c2cc(Br)cc(Cl)c2O)cn1C1CCCC1)N1CCC(C2CCCN2)CC1 (configuration not stated)
 | Active | Active | inactive |  | O=S(=O)(Nc1cnn(C2CCCC2)c1)c1cc(Br)cc(Cl)c1O
 | Active | Active | Active |  | CNC(=O)c1nc(NS(=O)(=O)c2cc(Br)cc(Cl)c2O)cn1C1CCCC1
